ChEMBL document CHEMBL1806372, “Cytotoxic ring A-modified steroid analogues derived from Grundmann's ketone” (Eur J Med Chem, 2011)
The source made the active and inactive calls. The calls are words filed in the database; no cut-off is given here.

Columns and labels:
T47D = assay: Growth inhibition of human T47D cells assessed as cell growth at 10^-5 M after 48 hrs by sulforhodamine B assay; type: functional; settings: read-out: Activity
Outline: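 NCI 60-cell panel single-dose screen under the NCI protocol. Cells are exposed to compound at one concentration (10^-5 M) for 48 h. The end point is protein staining with sulforhodamine B. Each line is reported as percent growth of treated cells relative to untreated control cells.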

OVCAR-4 = assay: Growth inhibition of human OVCAR4 cells assessed as cell growth at 10^-5 M after 48 hrs by sulforhodamine B assay; type: functional; settings: OVCAR-4, 48 h, read-out: Activity
Outline: (§1)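 NCI-60 single high-dose screen run under the NCI protocol. Cells were incubated with compound at 10^-5 M for 48 h. The end point was determined by sulforhodamine B protein staining. Results are reported as percent growth of treated cells relative to untreated control cells.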

OVCAR-3 = assay: Growth inhibition of human OVCAR3 cells assessed as cell growth at 10^-5 M after 48 hrs by sulforhodamine B assay; type: functional; settings: OVCAR-3, 48 h, read-out: Activity; outline: as §1
SK-MEL-28 = assay: Growth inhibition of human SK-MEL-28 cells assessed as cell growth at 10^-5 M after 48 hrs by sulforhodamine B assay; type: functional; settings: SK-MEL-28, 48 h, read-out: Activity; outline: as §1
[1] = Antibacterial activity against Pseudomonas antimicrobica assessed as zone of inhibition at 5 uL and 32 degC after 36 hrs by disk diffusion method; type: functional, Burkholderia gladioli
Outline: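 Disc diffusion on AC agar, each strain spread evenly over the medium; test compounds given as 1% (w/v) DMSO solutions. Plates covered and incubated 36 h at 32 °C, then the diameter of the zone of inhibited growth measured in mm. Tetracycline served as antibacterial reference.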

NCI-H226 = assay: Growth inhibition of human NCI-H226 cells assessed as cell growth at 10^-5 M after 48 hrs by sulforhodamine B assay; type: functional; settings: NCI-H226, 48 h, read-out: Activity; outline: as §1
DU-145 = assay: Growth inhibition of human DU145 cells assessed as cell growth at 10^-5 M after 48 hrs by sulforhodamine B assay; type: functional; settings: DU-145, 48 h, read-out: Activity
Outline: (§2)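 NCI 60-cell panel single high-dose screen: compound applied at 10^-5 M for 48 h, endpoint by sulforhodamine B protein-binding dye. Values reported as growth percent of treated cells relative to untreated control cells.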

Nakaseomyces glabratus = assay: Antifungal activity against Candida glabrata assessed as zone of inhibition at 5 uL and 28 degC after 36 hrs by disk diffusion method; type: functional
Outline: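 Agar disc diffusion with the test compound applied as a 1% (w/v) DMSO solution. Yeasts were grown on AC agar and Aspergillus niger on potato dextrose broth agar, each strain spread evenly. Plates were covered and kept 36 h at 28 °C, and the inhibition zone diameter was read in mm. Clotrimazole served as reference.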

A498 = assay: Growth inhibition of human A498 cells assessed as cell growth at 10^-5 M after 48 hrs by sulforhodamine B assay; type: functional; settings: A498, 48 h, read-out: Activity; outline: as §2
HL-60(TB) [2] = assay: Cytotoxicity against human HL-60(TB) cells after 48 hrs by sulforhodamine B assay; type: functional; settings: HL-60, 48 h, read-out: LC50 (the source's name)
Outline: (§3)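 NCI 60 human tumour cell line panel run to the NCI protocol. GI50, TGI and LC50 come from log concentration vs % growth inhibition curves for each cell line. Lines insensitive at the top concentration are reported with ">".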

HOP-62 = assay: Cytotoxicity against human HOP62 cells after 48 hrs by sulforhodamine B assay; type: functional; settings: HOP-62, 48 h, read-out: LC50 (the source's name); outline: as §3
[3] = Cytotoxicity against human Hs 578T cells after 48 hrs by sulforhodamine B assay; type: functional; settings: read-out: LC50 (the source's name); outline: as §3
LOX IMVI = assay: Growth inhibition of human LOXIMVI cells after 48 hrs by sulforhodamine B assay; type: functional
Outline: (§4)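 From log concentration versus % growth curves, GI50 (50% decrease in net growth), TGI (total growth inhibition) and LC50 (net 50% loss of initial cells) are derived for each line.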

NCI-H23 = assay: Growth inhibition of human NCI-H23 cells after 48 hrs by sulforhodamine B assay; type: functional; settings: NCI-H23, 48 h
Outline: (§5)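 GI50, TGI and LC50 were derived from log concentration versus % growth inhibition curves for each cell line. GI50 is the concentration giving a 50% decrease in net cell growth. Insensitive lines are reported as greater than the highest concentration.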

SNB-19 = assay: Cytotoxicity against human SNB19 cells after 48 hrs by sulforhodamine B assay; type: functional; settings: SNB-19, 48 h, read-out: LC50 (the source's name); outline: as §3
HL-60(TB) [4] = assay: Growth inhibition of human HL-60(TB) cells after 48 hrs by sulforhodamine B assay; type: functional; settings: HL-60, 48 h
MOLT-4 = assay: Growth inhibition of human MOLT4 cells after 48 hrs by sulforhodamine B assay; type: functional; settings: MOLT-4, 48 h; outline: as §5
OVCAR-5 = assay: Growth inhibition of human OVCAR5 cells after 48 hrs by sulforhodamine B assay; type: functional; settings: OVCAR-5, 48 h; outline: as §5
HCC 2998 = assay: Growth inhibition of human HCC2998 cells after 48 hrs by sulforhodamine B assay; type: functional; settings: HCC 2998, 48 h; outline: as §4
ACHN = assay: Growth inhibition of human ACHN cells after 48 hrs by sulforhodamine B assay; type: functional; outline: as §4
HT-29 = assay: Growth inhibition of human HT-29 cells after 48 hrs by sulforhodamine B assay; type: functional; settings: HT-29, 48 h; outline: as §4
SK-MEL-2 = assay: Cytotoxicity against human SK-MEL-2 cells after 48 hrs by sulforhodamine B assay; type: functional; settings: SK-MEL-2, 48 h, read-out: LC50 (the source's name); outline: as §3
UACC-257 = assay: Growth inhibition of human UACC257 cells after 48 hrs by sulforhodamine B assay; type: functional; settings: UACC-257, 48 h
Outline: (§6)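 NCI 60-cell panel five-dose assay. GI50, TGI and LC50 are derived from log concentration versus % growth inhibition curves. Cell lines insensitive at the top concentration are given a ">" prefix.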

A549 = assay: Cytotoxicity against human A549 cells after 48 hrs by sulforhodamine B assay; type: functional; settings: A549, 48 h, read-out: LC50 (the source's name); outline: as §3
NCI-H522 = assay: Cytotoxicity against human NCI-H522 cells after 48 hrs by sulforhodamine B assay; type: functional; settings: NCI-H522, 48 h, read-out: LC50 (the source's name); outline: as §3
SW-620 = assay: Cytotoxicity against human SW620 cells after 48 hrs by sulforhodamine B assay; type: functional; settings: SW-620, 48 h, read-out: LC50 (the source's name)
SF-268 = assay: Growth inhibition of human SF268 cells after 48 hrs by sulforhodamine B assay; type: functional; settings: SF-268, 48 h; outline: as §5
U-251 = assay: Growth inhibition of human U251 cells after 48 hrs by sulforhodamine B assay; type: functional; settings: U-251, 48 h; outline: as §6
TK-10 = assay: Cytotoxicity against human TK10 cells after 48 hrs by sulforhodamine B assay; type: functional; settings: TK-10, 48 h, read-out: LC50 (the source's name)

SMILES	growth at 10 µM (T47D) [%]	growth at 10 µM (OVCAR-4) [%]	growth at 10 µM (OVCAR-3) [%]	growth at 10 µM (SK-MEL-28) [%]	diameter of the inhibition zone (DIZ) [1] [mm]	growth at 10 µM (NCI-H226) [%]	growth at 10 µM (DU-145) [%]	diameter of the inhibition zone (DIZ) (Nakaseomyces glabratus)	growth at 10 µM (A498) [%]	CC50 (HL-60(TB) [2]) [nM]	CC50 (HOP-62) [nM]	CC50 [3] [nM]	GI50 (LOX IMVI) [nM]	TGI (LOX IMVI) [nM]	GI50 (NCI-H23) [nM]	CC50 (SNB-19) [nM]	GI50 (HL-60(TB) [4]) [nM]	GI50 (MOLT-4) [nM]	TGI (MOLT-4) [nM]	GI50 (OVCAR-5) [nM]	other results
CC(C)CCC[C@@H](C)[C@H]1CC[C@H]2[C@@H]3CCN4C(=O)CCC(=O)N4[C@@H]3CC[C@]12C	64.4	103	104	76.4	12	90.3	100	inactive	89.2												
CC(C)CCC[C@@H](C)[C@H]1CC[C@H]2C3=CCn4c(=O)ccc(=O)n4[C@@H]3CC[C@]12C	-75.2	-32.4	-96.5	-100	8	-91.8	-93.7	8 mm	-94.8	> 100000	5330	> 100000	288	1050	1420	6010	113	545	4130	1050	TGI (NCI-H23): 3580 nM; TGI (HL-60(TB) [4]): 490 nM; TGI (OVCAR-5): 2870 nM; GI50 (HCC 2998): 431 nM; TGI (HCC 2998): 1640 nM; GI50 (ACHN): 1040 nM; TGI (ACHN): 2320 nM; GI50 (HT-29): 616 nM; TGI (HT-29): 2070 nM; CC50 (SK-MEL-2): 3390 nM; GI50 (UACC-257): 433 nM; TGI (UACC-257): 1550 nM; CC50 (A549): 4040 nM; CC50 (NCI-H522): 1540 nM; CC50 (SW-620): 5330 nM; GI50 (SF-268): 1460 nM; TGI (SF-268): 2880 nM; GI50 (U-251): 438 nM; TGI (U-251): 1590 nM; CC50 (TK-10): 3600 nM
CC(C)CCC[C@@H](C)[C@H]1CC[C@H]2C3=CC[C@@H]4C(=O)C=CC(=O)[C@@H]4[C@@H]3CC[C@]12C	-18.9	-9.33	2.72	-48.5		42	26.6	inactive	-6.21	> 100000	> 100000	> 100000	227	1170	147	> 100000	153	312	> 100000	212	TGI (OVCAR-5): > 100000 nM; GI50 (HCC 2998): 274 nM; TGI (HCC 2998): 855 nM; GI50 (ACHN): 162 nM; TGI (ACHN): 1350 nM; GI50 (HT-29): 839 nM; TGI (HT-29): > 100000 nM; CC50 (SK-MEL-2): > 100000 nM; GI50 (UACC-257): 230 nM; TGI (UACC-257): 610 nM; CC50 (A549): > 100000 nM; CC50 (NCI-H522): > 100000 nM; CC50 (SW-620): > 100000 nM; GI50 (SF-268): 566 nM; TGI (SF-268): > 100000 nM; GI50 (U-251): 94 nM; TGI (U-251): 1230 nM; CC50 (TK-10): > 100000 nM
